The Km is the concentration of substrate that gives half-maximal velocity.

These results are taken from article PMC4230322 (Biochemistry, 2014).

Molecules are shown by their SMILES. Several values for one entry are separate records, joined by “and”; a condition that tells them apart may be missing. Equal values may be shown once.

The target of test [1] is T1, SULT1A1 (Homo sapiens, UniProt P50225). The settings on record: PAP bound to SULT1A1, in favor of pore closure; cited from earlier work.
The target in test [2] is T1, SULT1A1. Nature of the test: Pre-steady-state PAPS binding. As to conditions: for Kd: read-out: koff/kon. The gist of the method: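 Stopped-flow, excitation 290 nm, emission above 330 nm. Enzyme solution (MgCl2 5.0 mM, NaPO4, pH 7.2, 25 ± 2 °C) mixed 1:1 with PAPS solution. High-affinity site: 30 nM dimer. Low-affinity site: 2.0 μM dimer pre-equilibrated with PAPS, then mixed with higher PAPS. Pseudo-first-order; three curves per concentration (each 8–10 shots) at four PAPS levels. Single-exponential kobs; kon from slope, koff from intercept.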

For test [3], the target named is T1, SULT1A1. Put plainly: Equilibrium binding of PAPS to SULT1A1. As to conditions: for Kd: pH 7.2, 25 °C. An outline of the steps: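 Human SULT1A1, codon-optimised, expressed in E. coli BL21(DE3) with a His/GST/MBP tag, then tag-cleaved. PAPS titrated into enzyme with MgCl2 5.0 mM and NaPO4 50 mM, pH 7.2, 25 ± 2 °C. Intrinsic fluorescence read at λex 290–295 nm, λem 345 nm. Dimer 0.05 μM for high-affinity Kd; 3.0 μM for first-site stoichiometry and low-affinity phase; 475 μM for full-site, at λex 297 nm. Triplicates averaged; single-site-per-dimer fit.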

Test [4] concerns the target T1, SULT1A1. Nature of the test: Equilibrium binding of TAM and 1-HP to SULT1A1 forms E, E·PAP, E·. The gist of the method: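 Acceptor titrated into SULT1A1 (0.05–10 μM dimer) with PAP 0–500 μM, MgCl2 5.0 mM, NaPO4 (25 or 50 mM), pH 7.2, 25 ± 2 °C. Intrinsic fluorescence read at λex 290 nm, λem 345 nm. Free enzyme had no PAP; 0.50 mM PAP saturates both sites; singly bound form used 9.0 μM dimer with 9.0 μM PAP. Biphasic phases fitted separately. Triplicates averaged; least-squares single-site fit.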

The target in test [5] is T1, SULT1A1. Nature of the test: Initial rate kinetics of TAM sulfation. In kind it is biochemical.
For test [6], the target named is T1, SULT1A1. Nature of the test: Initial rate of 1-HP sulfonation by SULT1A1. In kind it is biochemical. An outline of the steps: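 Recombinant SULT1A1 at 1.0 nM dimer with MgCl2 5.0 mM and NaPO4 50 mM, pH 7.2, 25 ± 2 °C. Reactions started with PAPS: 2.0 μM saturates both sites, 0.30 μM only the first. Acceptor 8.0–200 nM. Product fluorescence read at λex 320 nm, λem 380 nm. […]. Duplicates; weighted least-squares fit in double-reciprocal form.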

Setting [7] is: high-affinity PAPS binding site, pH 7.2, 25 °C.
[8] abbreviates: low-affinity PAPS binding site, dimer pre-equilibrated with PAPS.
The mark [9] stands for this setting: acceptor binding to E (no nucleotide), pH 7.2, 25 °C.
[10] abbreviates: acceptor binding to E·(PAP)2 (TAM: PAP 0.50 mM; 1-HP: PAP 2.0 µM).
[11] abbreviates: 1-HP as substrate, E·PAP form, [PAPS] 0.30 μM.

T1 sequence (P50225 whole entry): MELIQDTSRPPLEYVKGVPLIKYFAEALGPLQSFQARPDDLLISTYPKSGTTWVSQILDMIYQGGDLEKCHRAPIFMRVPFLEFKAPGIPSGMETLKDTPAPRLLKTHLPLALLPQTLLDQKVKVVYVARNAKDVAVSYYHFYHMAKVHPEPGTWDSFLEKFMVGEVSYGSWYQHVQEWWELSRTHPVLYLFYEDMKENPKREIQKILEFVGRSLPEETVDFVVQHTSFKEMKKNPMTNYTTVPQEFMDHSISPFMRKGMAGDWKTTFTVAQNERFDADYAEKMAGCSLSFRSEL

`Nc1ncnc2c1ncn2[C@@H]1O[C@H](COP(=O)(O)O)[C@@H](OP(=O)(O)O)[C@H]1O` [PAP, 3′,5′-diphosphoadenosine]: at SULT1A1 [1], the “isomerization equilibrium constant, Kiso” value is 26.

Take `Nc1ncnc2c1ncn2[C@@H]1O[C@H](COP(=O)(O)OS(=O)(=O)O)[C@@H](OP(=O)(O)O)[C@H]1O` [PAPS, 3′-phosphoadenosine 5′-phosphosulfate]: the “kon for the first site, aggregate value halved” value at SULT1A1 [2] (corrected for two subunits able to bind the first ligand) worked out at 1.0 μM^–1 s^–1. In addition, the koff at SULT1A1 [2] (setting [7]) is recorded as 0.70 (0.05) s^–1; on SULT1A1 [2] (setting [8]) it was 29 (1) s^–1. Moreover, the kon at SULT1A1 [2] (setting [7]) is reported as 2.0 (0.1) μM^–1 s^–1; at SULT1A1 [2] (setting [8]) it was 0.96 (0.01) μM^–1 s^–1. The Kd at SULT1A1 [2] (high-affinity PAPS binding site) turned out to be 0.37 µM; at SULT1A1 [2] (low-affinity PAPS binding site), 30 µM; at SULT1A1 [3] (high-affinity PAPS binding site, SULT1A1 0.05 μM dimer) it was 0.37 µM; at SULT1A1 [3] (low-affinity PAPS binding site, SULT1A1 3.0 μM dimer), 30 µM. In addition, the “PAPS binding stoichiometry at the high-affinity site” value at SULT1A1 [3] (SULT1A1 3.0 μM dimer (16Kd)) was 1.1 ± 0.2 PAPS molecules per dimer and 1.1 ± 0.1 PAPS molecules per dimer. Besides, on SULT1A1 [3] (low- vs high-affinity site), the “difference in affinities (Kd) of the two PAPS binding sites” value was 81 fold.

As to `Nc1ncnc2c1ncn2[C@@H]1O[C@H](COP(=O)(O)O)[C@@H](O)[C@H]1O` [AMP, Adenosine monophosphate], the “binding to SULT1A1” value on SULT1A1 [3] (used in control titrations for inner-filter correction) was “does not bind SULT1A1”.

`CC/C(=C(\c1ccc(O)cc1)c1ccc(OCCN(C)C)cc1)c1ccccc1` [TAM, 4-hydroxytamoxifen]: the Kd on SULT1A1 [4] (setting [9]) was 0.67 µM; on SULT1A1 [4] (setting [10]) it was 0.68 µM and 0.65 µM. Besides, the “stoichiometry of binding to E and E·(PAP)2” value on SULT1A1 [4] (SULT1A1 10 μM dimer, PAP 0 or 0.50 mM) was 2.0 ± 0.1 TAM bound per SULT1A1 dimer. Also, the “ratio of Km for the singly and doubly occupied enzyme” value on SULT1A1 [5] came out at 23.

The compound `Oc1ccc2ccc3cccc4ccc1c2c34` [1-HP, 1-hydroxypyrene] came in with a Kd on SULT1A1 [4] (setting [9]) of 8 µM. The same compound came in with a Kd at SULT1A1 [4] (setting [10]) of 0.025 µM. The kcat on SULT1A1 [6] (1-HP as substrate, E·(PAP)2 form, [PAPS] 2.0 μM) is 1000 (60) s^–1. Also, on SULT1A1 [6] (setting [11]), the Km worked out at 0.041 µM and the kcat is 130 (20) s^–1. In addition, at SULT1A1 [6] (1-HP sulfonation), the “effect of PAPS occupancy on Km” value is on record as “not affected by PAPS occupancy”; the “increase in kcat, doubly vs singly occupied enzyme” value is on record as ~8 fold; the “increase in turnover of each subunit, doubly vs singly occupied enzyme” value stood at 4 times.
